# PRMT1 inh: PRMT1 methyltransferase inhibitors, primary screen, biochemical, fluorescence polarization; AID 652257, 2013; 370,000 compounds, 1.3% hits; recombinant PRMT1, activity-based probe fluorescence polarization; Protein arginine N-methyltransferase 1 (Homo sapiens), Q99873; inhibition, % at 2.79 µM;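 active = inhibition above about 21% made by adding two undisclosed values, limit read from the data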
# SIAE inh: human SIAE inhibitors, primary screen, biochemical, fluorescence polarization, FP-Rh probe, 1536-well HTS. SIAE FP-Rh probe binding. inhibition, % at 9.66 µM. 370,000 compounds, 0.69% hits. AID 1053197, 2014;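 active = inhibition above a cutoff: mean of compounds within the control limits plus 3 SD of those, cut at about 17% in these data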;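 note: 0% = plate median of compound wells and 100% = probe without SIAE protein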
# HTRA1 inh: HTRA1 serine protease inhibitors, primary screen, biochemical, fluorescence polarization, HTS; inhibition, % at 5.96 µM; 340,000 compounds, 0.5% hits; recombinant HTRA1, FP-rhodamine activity-based probe; Q92743; AID 504803, 2011; in the data active = inhibition above about 36%;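 note: 0% = enzyme with DMSO and 100% = wells lacking enzyme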
# mABHD4 FP: ABHD4 inhibitors, primary screen, biochemical, fluorescence polarization, mouse | 370,000 compounds, 0.54% hits | purified mABHD4, FP-Rh probe fluorescence polarization | inhibition, % at 8.92 µM;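 active = inhibition exceeding the mean over every tested compound plus 3 SD, cut at about 30% in these data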;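 note: 0% = plate median of compound wells and 100% = S159A mutant with DMSO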
# Target sequence (Q8VD66 whole entry, looked up): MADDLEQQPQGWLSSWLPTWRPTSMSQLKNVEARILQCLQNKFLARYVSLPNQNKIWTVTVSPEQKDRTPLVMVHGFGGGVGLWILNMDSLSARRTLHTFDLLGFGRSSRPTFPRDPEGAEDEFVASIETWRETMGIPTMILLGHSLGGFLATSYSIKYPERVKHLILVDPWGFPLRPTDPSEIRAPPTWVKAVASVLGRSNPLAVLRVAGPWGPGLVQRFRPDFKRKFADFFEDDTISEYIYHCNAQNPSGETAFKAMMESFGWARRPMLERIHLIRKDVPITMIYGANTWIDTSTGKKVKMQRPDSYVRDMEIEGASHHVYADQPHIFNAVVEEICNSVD
#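 System: mouse ABHD4 enzyme, wild type / Medium: HEPES pH 7.0, NaCl, Pluronic buffer / Reagent: FP-Rh activity-based fluorescent probe / Control set: S159A mutant high control, sample median low control / Detection: fluorescence polarization with parallel and perpendicular emission, 525/598 nm / Schedule: 45 min + 60 min at 25 °C / Compound dosing: 8.92 µM, single dose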
# JMJD2C inh: inhibitors of GASC-1 histone demethylase, primary screen, biochemical, fluorescence, DELFIA europium. GST-JMJD2C(1-420) H3K9me3 demethylation. 330,000 compounds, 0.069% hits. Lysine-specific demethylase 4C (Homo sapiens), Q9H3R0. inhibition, % at 2.35 µM;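 active = more than half of a compound's replicate wells show inhibition beyond 50%, single wells judged on their own value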;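 note: signal counts dimethyl H3K9 product captured on neutravidin plate; 0% = median of DMSO wells and 100% = 0.3 times that DMSO median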
# PRMT1 confirm: PRMT1 methyltransferase inhibitors, confirmation, biochemical, fluorescence polarization, triplicate | shares compounds with PRMT1 inh | recombinant His-PRMT1, activity-based probe fluorescence polarization | inhibition, % at 2.79 µM | 3,300 compounds, 42% hits;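 active = mean inhibition across replicates above the hit cutoff derived for the earlier primary screen, cut at about 22% in these data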
# Active calls of the source: *; i = inactive; / = not tested or not shown. Most compounds without a hit are left out; they make up all but 2.4% or so of the library.
SMILES,PRMT1 inh,SIAE inh,HTRA1 inh,mABHD4 FP,JMJD2C inh,PRMT1 confirm
CCOc1ccccc1NC(=O)c1c(NC(=O)CCC(=O)O)sc2c1CCCCC2,25*,4,3,2,/,-4
NC(=O)c1c(NC(=O)C2CCCO2)sc2c1CCCCC2 (stereo unspecified),28*,4,7,14,7,7
COc1ccc(C(C(=O)N(C)C2CCCC2)N(Cc2ccc(F)cc2)C(=O)c2sccc2Cl)cc1OC (stereo unspecified),-3,4,/,-2,/,/
CCOC(=O)c1sc(N)c(C(=O)OC)c1C,-4,5,3,3,38,/
S=c1[nH]nc(-c2ccncc2)n1/N=C/C=C/c1ccccc1,4,0,-1,3,10,/
Cc1cc2cc(C=C(C#N)C#N)c(Cl)nc2cc1C,86*,0,-1,8,8,8
CCOc1ccc(N2C(=O)CC(NCCc3ccc(S(N)(=O)=O)cc3)C2=O)cc1 (stereo unspecified),53*,7,6,4,0,3
CCOc1ccc(N2C(=O)CC(Sc3nc4ccc(OCC)cc4s3)C2=O)cc1 (stereo unspecified),2,-6,1,-1,-3,/
COC(=O)N1CCC[C@H]1c1cccc2[nH]cc(C)c12,7,10,/,-7,/,/
CCOc1ccc2nc3sc(C(=O)N4CCOCC4)c(N)c3cc2c1,28*,1,0,4,8,3
Cc1[nH]c2ccccc2c1/C=N/NC(=O)c1cccc(Br)c1,/,/,2,/,-6,/
O=C(O)C1Nc2c(C(F)(F)F)ccc(Cl)c2C2C=CCC12 (stereo unspecified),33*,4,20,36*,169,28*
CCCCCC(=C/c1ccccc1)/C=N/Nc1ccc(S(=O)(=O)N2CCOCC2)cc1[N+](=O)[O-],0,0,8,7,/,/
Cn1c(=O)[nH]c(=O)c2c1nc(SCCC(=O)O)n2Cc1cccc(Br)c1,-3,-3,3,-5,5,/
CCc1c(O)nc(SCC(=O)Nc2ccc(Cl)cc2)n(-c2ccccc2)c1=O,38*,0,3,7,/,35*
COC(=O)c1cc(NC(=O)NC2CCCCN(Cc3cccc(Cl)c3)C2=O)cc(C(=O)OC)c1 (stereo unspecified),-1,2,/,2,/,/
CCOC(=O)c1cc(-c2ccccc2)sc1NC(=O)c1ccc(OC)cc1,/,/,/,/,12,/
Cc1ccc(/C=N/N2CCN(Cc3cccc4ccccc34)CC2)o1,26*,-2,-14,14,-3,-1
CC(=O)NC1=NC(=O)/C(=C/c2cc(C)n(-c3cccc(C(=O)O)c3)c2C)S1,57*,-4,/,9,27,9
CCC(=O)/C=C1\Sc2ccc(OC)cc2N1CC,52*,0,0,-3,15,19
CCC(=O)OCCNc1cc(SCCC(=O)OC)c2nonc2c1[N+](=O)[O-],11,-5,7,3,1,/
NC(=O)C1CCN(c2ccnc(Cl)n2)CC1,1,-4,/,3,/,/
Nc1c(C(=O)Nc2ccccc2F)sc2nc(-c3ccco3)ccc12,47*,4,17,11,-16,42*
COC(=O)c1ccccc1NC(=O)CSc1nnc(-c2ccncc2)o1,34*,-4,4,8,-4,45*
O=C1CCSc2c1ccc1ccccc21,29*,-5,-1,-9,/,-1
SMILES,PRMT1 inh,SIAE inh,HTRA1 inh,mABHD4 FP,JMJD2C inh,PRMT1 confirm
CC(C)(C)c1n[nH]c(=S)n(/N=C/c2cccs2)c1=O,1,-2,5,-2,-13,/
CC(=O)Nc1cc(-c2ccccc2Cl)cn2c(-c3ccc(S(C)(=O)=O)cc3)cnc12,0,-6,/,2,/,/
CCCC(=O)OCCNc1cc(Sc2nc3ccccc3[nH]2)c2nonc2c1[N+](=O)[O-],67*,10,0,17,26,73*
CCOC(=O)c1sc2nc(-c3ccco3)c3c(c2c1N)CC(C)(C)OC3,41*,3,2,20,7,43*
CCC(C)N(C(=O)CN1C(=O)C2CCCCN2C(=O)c2ccccc21)C(C)CC (stereo unspecified),1,3,/,5,/,/
CC[n+]1c(/C=C2/C=C(C)CC(C)(C)C2)sc2ccc(OC)cc21,36*,-6,8,-3,8,1
O=C(c1ccccc1)N1CC[C@H]2[C@H](CCCN2Cc2cc(F)cc(F)c2)C1,-3,1,/,-3,/,/
CN(Cc1ccc2c(c1)CCCN2C)C(=O)[C@H]1O[C@@H](n2ccc(=O)[nH]c2=O)[C@H](O)[C@@H]1O,52*,7,/,7,/,7
O=C(CSc1ccc(-c2ccco2)nn1)N1CCCCCC1,7,2,4,2,19,/
COc1ccc(-n2sc3c(c2=S)-c2cc(OC)ccc2NC3(C)C)cc1,-1,13,9,6,-4,/
COc1ccc(NC(=O)NS(=O)(=O)c2ccc(C)cc2)cn1,105*,2,2,11,1,10
CC(C(=O)O)N1C(=O)C2C3CC(C2C1=O)C1C(c2ccccc2)c2sc(=O)[nH]c2SC31 (stereo unspecified),29*,5,4,3,6,21*
COc1ccc(/C=C2\SC(=S)N(N3C(=O)CCC3=O)C2=O)cc1O,49*,1,2,5,51,1
CC(=O)Nc1ccc(S(=O)(=O)N[C@@H](C)C(=O)N2CCN(c3ccccn3)CC2)cc1,38*,2,4,-7,2,23*
